Where “and” joins values, the source holds several entries; their conditions need not be identical. Identical values can stand only once.
How the values were obtained:
[1] = test system: P388; experiment: Maximum % T/C with mitomycin C against P-388 murine leukemia cells in mice.; type: functional, Mus musculus
How it was run: (§1)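 P-388 ascites leukemia, 10⁶ cells implanted ip in female CDF₁ mice. Six mice per dose, with 10 saline-injected controls. A six-mouse mitomycin C group was run at each dose in the same experiment. % T/C = median survival time treated/control × 100 at the optimal dose. MED is the lowest dose giving T/C ≥ 125.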

[2] = test system: P388; experiment: Optimal dose required for antitumor activity against P-388 murine leukemia cells in mice.; type: functional, Mus musculus; how it was run: as §1
[3] = test system: P388; experiment: Maximum % T/C against P-388 murine leukemia cells in mice.; type: functional, Mus musculus; how it was run: as §1
[4] = test system: P388; experiment: Minimum effective dose required for antitumor activity against P-388 murine leukemia cells; type: functional; conditions: Mus musculus, read-out: MED; how it was run: as §1
[5] = Therapeutic ratio as optimal dose/minimal effective dose; type: ADME; conditions: mouse, p388; read-out: TR
[6] = test system: P388; experiment: Leukopenia % change in WBC at optimal dose on 3rd day.; type: functional, Mus musculus
[7] = test system: L1210; experiment: Optimal dose required for antitumor activity L-1210 leukemia cells in mice.; type: functional, Mus musculus
How it was run: (§2)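 L-1210 leukemia in mice, run by the standard NCI protocol with one dose on day 1. % T/C is based on survival. Repeated assays are reported as both values.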

[8] = test system: L1210; experiment: Minimum effective dose required for antitumor activity against L-1210 leukemia cells in mice.; type: functional; conditions: Mus musculus, read-out: MED; how it was run: as §2
[9] = test system: L1210; experiment: Maximum % T/C against L-1210 leukemia cells in mice.; type: functional, Mus musculus; how it was run: as §2
[10] = Partition coefficient (logP); type: physicochemical; conditions: octanol/water
[11] = test system: B16; experiment: (§3) Average weight change after ip administration in B-16 melanoma in mice (dose mg/kg/day); type: functional, Mus musculus
How it was run: (§4)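 B-16 melanoma in mice, run by the standard NCI protocol. Drug given ip on days 1, 4 and 7, ten mice per dose. Read-outs were median survival time as % T/C of controls and average body-weight change in g.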

[12] = test system: B16; experiment: as §3; type: functional, Mus musculus; how it was run: as §4; remark: listed apart in the source
[13] = test system: B16; experiment: Average weight change after ip administration of in B-16 melanoma in mice (dose mg/kg/day); type: functional, Mus musculus; how it was run: as §4
[14] = test system: B16; experiment: (§5) Median survival time (% T/C) after ip administration in B-16 melanoma in mice (dose mg/kg/day); type: functional, Mus musculus; how it was run: as §4
[15] = test system: B16; experiment: as §5; type: functional; how it was run: as §4
[16] = test system: B16; experiment: Tumor free survivors on 45th day after ip administration of in B-16 melanoma in mice (dose mg/kg/day); 0
[17] = test system: B16; experiment: Tumor free survivors on 45th day after ip administration in B-16 melanoma in mice (dose mg/kg/day); 0
[18] = test system: B16; experiment: as §5; type: functional; how it was run: as §4; remark: listed apart in the source
[19] = test system: B16; experiment: Average weight change after ip administration inB-16 melanoma in mice (dose mg/kg/day); type: functional, Mus musculus
How it was run: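 Mice bearing B-16 melanoma were tested under the standard NCI protocol at Arthur D. Little. Compound was injected ip on days 1, 4 and 7, with ten mice per dose. Average body-weight change is reported in g. Alongside it, median survival time was given as % T/C and cures as tumor-free survivors on day 45.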

SMILES | T/C [1] | Dose [2] | T/C [3] | minimal effective dose [4] | selectivity ratio [5] | Change in WBC [6] | Dose [7] | minimal effective dose [8] | T/C [9] | logP [10] | Average weight change [11] | Average weight change [12] | Average weight change [13] | T/C [14] | T/C [15] | Cures [16] | Cures [17] | T/C [18] | Average weight change [19]
CCN1CCCC1C/N=C1/C(=O)C2=C(C(O)=C1C)N1C[C@H]3N[C@H]3C1(OC)[C@H]2COC(N)=O (some centres undefined) | 211% | 12.8 mg/kg | 217% | 0.8 mg/kg | 16 | -29% |  |  |  |  |  |  |  |  |  |  |  |  | 
CCSCC/N=C1/C(=O)C2=C(C(O)=C1C)N1C[C@@H]3[C@@H](N3C)C1(OC)[C@H]2COC(N)=O (some centres undefined) | 322% | 25 mg/kg | 200% | 6.4 mg/kg | 4 |  | 48 mg/kg | 24 mg/kg | 143% |  |  |  |  |  |  |  |  |  | 
COC12[C@@H]3N[C@@H]3CN1C1=C(C(=O)/C(=N/CCN3CCCC3)C(C)=C1O)[C@@H]2COC(N)=O (some centres undefined) | 211% | 12.8 mg/kg | 194% | 0.4 mg/kg | 32 | -64% | 5 mg/kg | 5 mg/kg | 125% |  |  |  |  |  |  |  |  |  | 
COC12[C@@H]3N[C@@H]3CN1C1=C(C(=O)/C(=N/CCc3ccc(O)cc3)C(C)=C1O)[C@@H]2COC(N)=O (some centres undefined) | 288% | 25.6 mg/kg | 218% | 1.6 mg/kg | 16 |  | 48 mg/kg | 12 mg/kg | 125% |  |  |  |  |  |  |  |  |  | 
CC/N=C1/C(=O)C2=C(C(O)=C1C)N1C[C@H]3N[C@H]3C1(OC)[C@H]2COC(N)=O (some centres undefined) | 322% | 12.8 mg/kg | 250% | 0.8 mg/kg | 32 |  |  |  |  | 0.35 |  |  |  |  |  |  |  |  | 
COC12[C@@H]3N[C@@H]3CN1C1=C(C(=O)/C(=N/CCN)C(C)=C1O)[C@@H]2COC(N)=O (some centres undefined) | 156% | 3.3 mg/kg | 178% | 0.4 mg/kg | 8 |  |  |  |  | -0.84 |  |  |  |  |  |  |  |  | 
COCC/N=C1/C(=O)C2=C(C(O)=C1C)N1C[C@H]3N[C@H]3C1(OC)[C@H]2COC(N)=O (some centres undefined) | 268% | 12.8 mg/kg | 205% | 0.8 mg/kg | 16 | -57% | 12 mg/kg | 6 mg/kg | 143% | -0.12 | -0.4 g | -1.7 g | -2 g | 190% |  |  |  |  | 
COC12[C@@H]3N[C@@H]3CN1C1=C(C(=O)C(NCCC#N)=C(C)C1=O)[C@@H]2COC(N)=O (some centres undefined) | 268% | 6.4 mg/kg | 232% | 0.4 mg/kg | 16 | -40% | 12 mg/kg | 3 mg/kg | 130% | -0.49 |  |  |  |  |  |  |  |  | 
COC12[C@@H]3N[C@@H]3CN1C1=C(C(=O)C(NCCN(C)C)=C(C)C1=O)[C@@H]2COC(N)=O (some centres undefined) | 161% | 12.8 mg/kg | 233% | 0.4 mg/kg | 32 |  | 12 mg/kg | 6 mg/kg | 136% |  |  |  |  |  |  |  |  |  | 
COC12[C@@H]3N[C@@H]3CN1C1=C(C(=O)C(N[C@@H]3CC3c3ccccc3)=C(C)C1=O)[C@@H]2COC(N)=O (some centres undefined) | 233% | 25.6 mg/kg | 200% | 1.6 mg/kg | 16 |  |  |  |  |  |  |  |  |  |  |  |  |  | 
CO[C@@]12[C@H](COC(N)=O)C3=C(C(=O)C(C)=C(N)C3=O)N1C[C@@H]1N[C@@H]12 [MITOMYCIN] |  | 3.2 mg/kg | 161% |  | 16 | -42% | 3 mg/kg | 3 mg/kg | 124% |  | -1.1 g |  | -2.2 g |  | 190% | 0 | 0 | 160% and 127% | -0.7 g

— ChEMBL document CHEMBL1122307, “Mitomycin C and porfiromycin analogues with substituted ethylamines at position 7” (J Med Chem, 1983)
